# Legend:
# TZM = assay: Cytotoxicity against human TZM-bl cells after 4 days by XTT assay; assay type: cell-based; details: 96 h
# [1] = test system: Human immunodeficiency virus 1; assay: Antiviral activity against HIV1 NL4-3 infected in human TZM-bl cells after 2 days by luciferase-bright glo assay; assay type: functional, organism-based; details: Human immunodeficiency virus 1, NL4-3, TZM-bl, 48 h
# [2] = Selectivity ratio of CC50 for human TZM-bl cells to EC50 for HIV1 NL4-3 infected in human TZM-bl cells; assay type: toxicity, cell-based; details: read-out: Ratio CC50/EC50
# Outline: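 The selectivity index is CC50/EC50 in TZM-bl cells against NL4-3. […] The highest concentration tested was 125 ng/mL.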
# [3] = test system: Human immunodeficiency virus 1; assay: Antiviral activity against wild type HIV1 3B infected in human MT4 cells assessed as reduction in virus-induced cytopathic effect after 5 days by MTT assay; assay type: functional, organism-based; details: Human immunodeficiency virus 1, 3B, MT4, 120 h
# [4] = test system: Human immunodeficiency virus 1; assay: Antiviral activity against HIV1 RES056 infected in human MT4 cells assessed as reduction in virus-induced cytopathic effect after 5 days by MTT assay; assay type: functional, organism-based; details: Human immunodeficiency virus 1, RES056, MT4, 120 h
# [5] = test system: Human immunodeficiency virus 2; assay: Antiviral activity against HIV2 ROD infected in human MT4 cells assessed as reduction in virus-induced cytopathic effect after 5 days by MTT assay; details: Human immunodeficiency virus 2, ISOLATE ROD, MT4, 120 h
# [6] = target: Human immunodeficiency virus type 1 reverse transcriptase (Human immunodeficiency virus 1, UniProt Q72547); assay: Inhibition of recombinant HIV1 reverse transcriptase using (DIG)-dUTP and biotin-labeled dNTPs as substrate after 1 hr by ELISA
# MT4 = assay: Cytotoxicity against human MT4 cells after 5 days by MTT assay; assay type: cell-based; details: mt4, 120 h
# [7] = Selectivity ratio of CC50 for human MT4 cells to EC50 for HIV1 RES056 infected in human MT4 cells; assay type: toxicity, cell-based; details: read-out: Ratio CC50/EC50
# [8] = Selectivity ratio of CC50 for human MT4 cells to EC50 for HIV1 3B infected in human MT4 cells; assay type: toxicity, cell-based; details: read-out: Ratio CC50/EC50
Structure (SMILES),CC50 (TZM) [nM],EC50 [1] [nM],selectivity ratio [2],EC50 [3] [nM],EC50 [4] [nM],EC50 [5] [nM],also measured
Cc1cc(C#N)cc(C)c1Oc1nc(N[C@H]2CCN(Cc3ccc(C(N)=O)cc3)C2)nc2ccsc12,> 250,55.7,4.5,–,–,–,–
Cc1cc(C#N)cc(C)c1Oc1nc(NC2CCN(Cc3cccc(C(N)=O)c3)CC2)nc2c1COC2,–,–,–,7.8,1030,209000,IC50 [6]: 91 nM
Cc1cc(C#N)cc(C)c1Oc1nc(NC2CCN(Cc3ccc(S(N)(=O)=O)cc3)CC2)nc2c1CCCC2,–,–,–,6,667,> 228000,CC50 (MT4): > 228000 nM; IC50 [6]: 84 nM
Cc1cc(C#N)cc(C)c1Oc1nc(NC2CN(Cc3cccc(C(N)=O)c3)C2)nc2ccsc12,> 257,8.95,29,–,–,–,–
Cc1cc(C#N)cc(C)c1Oc1nc(N[C@H]2CCN(Cc3ccc(S(N)(=O)=O)cc3)C2)nc2ccsc12,–,104,2.2,–,–,–,–
Cc1cc(C#N)cc(C)c1Oc1nc(NC2CCN(Cc3ccc(NS(C)(=O)=O)cc3)CC2)nc2c1CSC2,–,–,–,11.2,5240,> 257000,CC50 (MT4): > 257000 nM; IC50 [6]: 140 nM
Cc1cc(C#N)cc(C)c1Oc1nc(NC2CCN(Cc3ccc(N)cc3)CC2)nc2c1CSC2,–,–,–,8.4,704,108000,CC50 (MT4): > 257000 nM; IC50 [6]: 115 nM
Cc1cc(C#N)cc(C)c1Oc1nc(NC2CC3CCC(C2)N3Cc2ccc(S(N)(=O)=O)cc2)nc2ccsc12 (stereo not drawn),> 217,> 217,1,–,–,–,–
Cc1cc(C#N)cc(C)c1Oc1nc(NC2CCN(Cc3ccc(S(C)(=O)=O)cc3)CC2)nc2c1SCCC2,–,–,–,3.9,98.3,> 3400,CC50 (MT4): ≥ 3400 nM
Cc1cc(C#N)cc(C)c1Oc1nc(NC2CN(Cc3ccc(S(C)(=O)=O)cc3)C2)nc2ccsc12,> 240,207,1.1,–,–,–,–
Cc1cc(C#N)cc(C)c1Oc1nc(NC2CN(Cc3ccc(S(N)(=O)=O)cc3)C2)nc2ccsc12,> 240,4.53,53,–,–,–,–
Cc1cc(C#N)cc(C)c1Oc1nc(NC2CCN(Cc3ccc(C(N)=O)cc3)CC2)nc2c1CCC2,–,–,–,6.1,173,139000,IC50 [6]: 73 nM
Cc1cc(C#N)cc(C)c1Oc1nc(N[C@H]2CCN(Cc3ccc(S(C)(=O)=O)cc3)C2)nc2ccsc12,> 234,50.7,4.6,–,–,–,–
Cc1cc(C#N)cc(C)c1Oc1nc(NC2CC3CCC(C2)N3Cc2ccc(S(C)(=O)=O)cc2)nc2ccsc12 (stereo not drawn),> 217,> 217,1,–,–,–,–
Cc1cc(C#N)cc(C)c1Oc1nc(NC2CCN(Cc3ccc([N+](=O)[O-])cc3)CC2)nc2c1SCCC2,–,–,–,8.6,604,> 4000,CC50 (MT4): 4000 nM; selectivity ratio [7]: 6.6; selectivity ratio [8]: 465
Cc1cc(C#N)cc(C)c1Oc1nc(N[C@H]2CCN(Cc3ccncc3)C2)nc2ccsc12,–,16.7,16,–,–,–,–
Cc1cc(C#N)cc(C)c1Oc1nc(NC2CCN(Cc3ccc([N+](=O)[O-])cc3)CC2)nc2c1COC2,–,–,–,7.4,511,> 11100,IC50 [6]: 92 nM
Cc1cc(C#N)cc(C)c1Oc1nc(NC2CCCN(Cc3ccncc3)CC2)nc2ccsc12 (stereo not drawn),> 257,31.7,8,–,–,–,–
Cc1cc(C#N)cc(C)c1Oc1nc(NC2CCCN(Cc3ccc(S(C)(=O)=O)cc3)CC2)nc2ccsc12 (stereo not drawn),> 222,9.98,22,–,–,–,–
Cc1cc(C#N)cc(C)c1Oc1nc(NC2CC3CCC(C2)N3Cc2ccc(C(N)=O)cc2)nc2ccsc12 (stereo not drawn),> 232,> 232,1,–,–,–,–

Structure (SMILES),CC50 (TZM) [nM],EC50 [1] [nM],selectivity ratio [2],EC50 [3] [nM],EC50 [4] [nM],EC50 [5] [nM],also measured
Cc1cc(C#N)cc(C)c1Oc1nc(NC2CN(Cc3ccc(C(N)=O)cc3)C2)nc2ccsc12,> 257,4.76,54,–,–,–,–
Cc1cc(C#N)cc(C)c1Oc1nc(NC2CCN(Cc3ccc(C(N)=O)cc3)CC2)nc2c1SCCC2,–,–,–,3,93,> 44300,CC50 (MT4): ≥ 44300 nM
Cc1cc(C#N)cc(C)c1Oc1nc(N[C@H]2CCN(Cc3cccc(C(N)=O)c3)C2)nc2ccsc12,> 250,> 250,1,–,–,–,–
Cc1cc(C#N)cc(C)c1Oc1nc(N[C@@H]2CCN(Cc3ccc(S(N)(=O)=O)cc3)C2)nc2ccsc12,> 233,8.69,26,–,–,–,–
Cc1cc(C#N)cc(C)c1Oc1nc(NC2CN(Cc3ccncc3)C2)nc2ccsc12,> 282,2.21,128,–,–,–,–
Cc1cc(C#N)cc(C)c1Oc1nc(NC2CC3CCC(C2)N3Cc2ccncc2)nc2ccsc12 (stereo not drawn),> 251,> 251,1,–,–,–,–
Cc1cc(C#N)cc(C)c1Oc1nc(N[C@@H]2CCN(Cc3cccc(C(N)=O)c3)C2)nc2ccsc12,–,41.3,6,–,–,–,–
Cc1cc(C#N)cc(C)c1Oc1nc(NC2CCN(Cc3ccc(C(N)=O)cc3)CC2)nc2c1CCCC2,–,–,–,6,291,> 233000,CC50 (MT4): > 233000 nM; IC50 [6]: 51 nM
Cc1cc(C#N)cc(C)c1Oc1nc(NC2CCN(Cc3ccc(S(C)(=O)=O)cc3)CC2)nc2c1CCCC2,–,–,–,8,66.1,≥ 163000,CC50 (MT4): > 266000 nM; IC50 [6]: 89 nM
Cc1cc(C#N)cc(C)c1Oc1nc(NC2CC3CCC(C2)N3Cc2cccc(C(N)=O)c2)nc2ccsc12 (stereo not drawn),> 232,> 232,1,–,–,–,–
Cc1cc(C#N)cc(C)c1Oc1nc(NC2CCN(Cc3ccncc3)CC2)nc2c1SCC2,–,–,–,2.6,46,15700,IC50 [6]: 112 nM
Cc1cc(C#N)cc(C)c1Oc1nc(N[C@@H]2CCN(Cc3ccncc3)C2)nc2ccsc12,> 273,16,17,–,–,–,–
Cc1cc(C#N)cc(C)c1Oc1nc(NC2CCCN(Cc3ccc(C(N)=O)cc3)CC2)nc2ccsc12 (stereo not drawn),> 237,> 237,1,–,–,–,–
Cc1cc(C#N)cc(C)c1Oc1nc(NC2CCCN(Cc3ccc(S(N)(=O)=O)cc3)CC2)nc2ccsc12 (stereo not drawn),> 222,2.2,–,–,–,–,–
Cc1cc(C#N)cc(C)c1Oc1nc(N[C@@H]2CCN(Cc3ccc(S(C)(=O)=O)cc3)C2)nc2ccsc12,–,13.9,16,–,–,–,–
Cc1cc(C#N)cc(C)c1Oc1nc(NC2CCN(Cc3ccncc3)CC2)nc2c1CCC2,–,–,–,1.8,54.7,138000,CC50 (MT4): > 274000 nM; IC50 [6]: 73 nM
Cc1cc(C#N)cc(C)c1Oc1nc(NC2CCCN(Cc3cccc(C(N)=O)c3)CC2)nc2ccsc12 (stereo not drawn),> 237,10.3,23,–,–,–,–
Cc1cc(C#N)cc(C)c1Oc1nc(N[C@@H]2CCN(Cc3ccc(C(N)=O)cc3)C2)nc2ccsc12,–,10.4,24,–,–,–,–
Cc1cc(C#N)cc(C)c1Oc1nc(NC2CCN(Cc3cccc(C(N)=O)c3)CC2)nc2c1SCC2,–,–,–,27.7,629,> 223000,IC50 [6]: 94 nM
